System: MS2 coat protein
Test: apparent Kd, MS2 coat protein; higher = weaker binding; RNA-MaP array; FMN 200 µM where present
How it was run: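 Stalled E. coli RNA polymerase transcribed the designs on Illumina sequencing-chip clusters. SNAP-549-labelled MS2 coat protein was titrated from 0.7 or 1.5 nM, doubling to 3 µM, without and then with constant ligand, in 100 mM Tris-HCl pH 7.5, 80 mM KCl, 4 mM MgCl2, BSA, DTT, yeast tRNA and Tween-20. Per-cluster binding curves were fitted to green signal normalised to red-channel RNA signal and control-cluster median Fmax. The apparent Kd is the median of the filtered fits.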

[1] = designed as: ON switch for flavin mononucleotide, no ligand
[2] = ligand present: flavin mononucleotide, designed as: ON switch for flavin mononucleotide
[3] = designed as: OFF switch for flavin mononucleotide, no ligand
[4] = ligand present: flavin mononucleotide, designed as: OFF switch for flavin mononucleotide

| Sequence | apparent Kd [1] | apparent Kd [2] | apparent Kd [3] | apparent Kd [4] |
| --- | --- | --- | --- | --- |
| AUACAUGAGGAUCACCCAUGUAAUUAAUUAACUAGUAAGAUCUAGGAUAUCAGCUCGAUUAGAGCUGAGAAGGAGAUCACAUGU | 34.7 nM | 16.9 nM | – | – |
| UAGAGUCUUGAGGAUAUUGGUACGUACCGGUCCCAAGAAGGCGAGACAUGAGGAUCACCCAUGUGACCGUGAGC | – | – | 31.9 nM | 47.8 nM |
| GGAAAACAUGAGGAUCACCCAUGUAAGGAUAUGCAAAAGGAUAUAGAAGGAAAAAAAAGCAGAAGGUACAAAGG | – | – | 39.9 nM | 74.8 nM |
| GUACCUUAUGAGAAGGCGAUCAUUAAACAUGAUCGAGGAUAUCAUGUAAACAUGAGGAUCACCCAUGUAUGGGUAUUAUGGUAC | 66.7 nM | 19.3 nM | – | – |
| CCAGAGAUAUGAGGAUAUCGAGUGGAAUACACUCGAGAAGGCAUGUGAAAACAUGAGGAUCACCCAUGUGAUCAAUACUCUGGA | 176 nM | 27.7 nM | – | – |
| GCCGUGUUAGGAUAUUAAAGACCUGCGCCGAGCGCAGGAAGUAAGAAGGAACAUGAGGAUCACCCAUGUGUCCG | – | – | 18.1 nM | 16.1 nM |
| GUGGGUGAUGGAGGAUAUGACGACGGGUUUUACAUGAGGAUCACCCAUGUGGCGUUCCGCAAAAGUCAGAAGGCCAGGUAUACU | 332 nM | 40.6 nM | – | – |
| GGCGCCCGGGCGGAGUCCCACACACAUGAGGAUCACCCAUGUAGAAGGCGCUGCCGCAAGGUCAGCGAGGAUAUACAUUAAGGA | – | – | 14.8 nM | 45.8 nM |
| GCAGCUAAUGCAGGAUAUCAGCACGUGUAGUGCUGAGAAGGGCACAUGAGGAUCACCCAUGUGAUCAAUCAAUGUUAAUGCUGC | – | – | 9.43 nM | 38.3 nM |
| GAAGAUAUAGGAUAUACAUGAGGAUCACCCAUGUGAGUACGCAAGGCUAGAUCGCUUUGUAGAAGGAUAUACCG | – | – | 38.5 nM | 40.8 nM |
| GAUUAACAUGAGGAUCACCCAUGUCGUUAAAUGGGAGGAUAUACGUGGACCGUAGUCCGCGUAGAAGGCCUAAUUG | 144 nM | 29.2 nM | – | – |
| GGAGACCUCACAGGAUAUGCUGGACUUUGUCCAGCAGAAGGGUGAAACAUGAGGAUCACCCAUGUAAUGGUCUCCAAAUUUAAU | 1030 nM | 55.6 nM | – | – |
| GCGUUUACGGUUGACACUUAGCGAGAGGAUAUGGAAAACAAGACAUGAGGAUCACCCAUGUACUAUCAGAAGGCUCGAGUACGC | 8.65 nM | 5.29 nM | – | – |
| AGUGGGCUAGGAUAUCGAUGAACUCACAUGAGGAUCACCCAUGUGUCUUCGGUGGGCUCACGAGAAGGAGUAAGUU | – | – | 17.6 nM | 23.2 nM |
| AUACCACGAGGAUAUCGUCUAUAUUACAUGAGGAUCACCCAUGUUAUAUUUGUAAUGUUUCGAGAAGGCGUGUUUU | – | – | 15.3 nM | 13.3 nM |
| AAUAAGUCAGGAUAUACUAUGUCAGGAGAGAGACUGACUAUGUAGAAGGGACAUGAGGAUCACCCAUGUAAUAA | – | – | 28.6 nM | 35.9 nM |
| CUCGCAGUAAUAGGAUAUCCACAUCCGUGGCCUGUGUGUGACUUAACAUGAGGAUCACCCAUGUUGGAGAAGGAUUACUCAAUA | – | – | 728 nM | 178 nM |
| UUAUAUAGUGUGAGGAUAUGCUGGUCCUUGGAUCAGCAGAAGGCACAUGAGGAUCACCCAUGUAGUUUAUUUUA | – | – | 29 nM | 129 nM |
| GCCAGUUAUGUAGGAUAUGCGAGGCGAGCCUGAGCAGAAGGACAUGAGGAUCACCCAUGUAUUGCGGUUUAAGUUCAGAUCGCU | – | – | 17.6 nM | 23.4 nM |

| Sequence | apparent Kd [1] | apparent Kd [2] | apparent Kd [3] | apparent Kd [4] |
| --- | --- | --- | --- | --- |
| CUAUGAAGAAUAGGAUAUUCGAUCAAAAGGAUAGAAGAAGGGUUACAUGAGGAUCACCCAUGUAUGCACAUGAGGAUCCCUUAG | – | – | 188 nM | 196 nM |
| UAAGUUUAGGUAGGAUAUACUUUCAAUUUCUCUUUCCUUACAUGAGGAUCACCCAUGUUUACAUUGUAGAAGGACCACUAUGUU | – | – | 31.8 nM | 26.8 nM |
| UUACUAUUACAGAAGGUUAAAUAAUAUAUAAAUGAAGGAUAUGUAACAUGAGGAUCACCCAUGUUUCACCCACAUGAGGAUCAC | – | – | 13.9 nM | 12 nM |
| UUGAUAAGGAGAGGAUAUGGACAUGAGGAUCACCCAUGUACAUGGGAAUAUUUACUGAAUUCUUACUAGAAGGCUUACAUAUUU | – | – | 15.7 nM | 13.3 nM |
| AAUACAUGAGGAUCACCCAUGUAAAGAUCUGUUAAUAGAUGUGAGGAUAUACUAAAUUUUAGGUAGUAGAAGGCACUGGGUACA | 22.1 nM | 26 nM | – | – |
| CCUAGAUAGGGAGGAUAUCACAACCAUCCCGGCGAUCCAACUACAUGAGGAUCACCCAUGUGGUGUGAGAAGGCCCAGUAAUAG | – | – | 143 nM | 78.6 nM |
| CACGGCGUAUCAGGAUAUGUGGGUGUCUGGACAUGAGGAUCACCCAUGUAAACAGUAUUAGCCGUGCAGAAGGGAUCCGCUGUA | 39 nM | 65.2 nM | – | – |
| ACAUGACAUGAGGAUCACCCAUGUGAGGAUAUGCGAAAAAAAUUUUUAAAAAAAAUUGGCAGAAGGCACAAAAU | – | – | 121 nM | 139 nM |
| GUCACUAGAGGAUAUACAAUGGUAUAUGAUCCUAGAGACAAACAUGAGGAUCACCCAUGUAGAAGGCUAGUAUU | – | – | 155 nM | 37.4 nM |
| AUAGGAUGAGGUGACGUACAUGAGGAUCACCCAUGUUUGACACAGGAUAUCCCGCGACUUGGUUUGGAGAAGGGUGGCAGACAA | – | – | 164 nM | 119 nM |
| CCUCAUAUUUAGGAUAUGAUUGGUAAUUAUUAGUUAGAAGGAGGUACAUGAGGAUCACCCAUGUAAUAUUUAAA | – | – | 21.5 nM | 21.2 nM |
| CGUGCGUAUGUGAGGAUAUGCUGGUCCUUGGAUCAGCAGAAGGCACAUGAGGAUCACCCAUGUGGUGUCGUACC | – | – | 262 nM | 44.1 nM |
| UAUUAUUGCAAGGAUAUGCUUUUUAUUUCUUUUGCAGAAGGUGCAACAUGAGGAUCACCCAUGUUUCCGGGUAU | – | – | 19.7 nM | 28.9 nM |
| CUGUUCACCAGUGGGCGACCACAUGAGGAUCACCCAUGUAGGGAGGAUAUGCCCGCGCAGCUGUAGCAGAAGGCCCUGCAAAUC | – | – | 21.2 nM | 125 nM |
| UCUGUUCAAGGAUAUGCGUAAUGUGUUACGGCACAAGGUCUACAUGAGGAUCACCCAUGUAGAAGGUGAUCAGA | – | – | 20.8 nM | 22.4 nM |
| GUGUGCAGAGGAUAUACAGAGGAAAAGAAGAAAGAAGAGGGACAUGAGGAUCACCCAUGUAGAAGGCUGAGUGU | – | – | 33.9 nM | 35.2 nM |
| UUCUUGGCAGGAUAUGCUCUCUUAGACAUGAGGAUCACCCAUGUGUUCAUUCUUUCUUUUGCAGAAGGGCCUUAAU | – | – | 56.5 nM | 69.9 nM |
| CUUUAUGUUGAGGAUAUGCACCAGCUCACUGACGCAGAAGGCGACACAUGAGGAUCACCCAUGUCAGUUCGCGU | – | – | 17.6 nM | 17.8 nM |
| AGCACGAAAGUGCAACGAUGUACGAGAAGGACAUGAGGAUCACCCAUGUUGCUGUAACAGCACAUGUAGGAUAUCGUACAUCGA | – | – | 166 nM | 180 nM |

| Sequence | apparent Kd [1] | apparent Kd [2] | apparent Kd [3] | apparent Kd [4] |
| --- | --- | --- | --- | --- |
| AUCAGCUCGUCAGGAUAUACGUCACUGCGUCAGCAGUGUGGUAAGAUCACAUGAGGAUCACCCAUGUAGAAGGGACGAGCGGAU | – | – | 14.3 nM | 279 nM |
| UUACUGCGAGGAUAUGCGAUCCAGACCAUGAUGUAAUUCCGACAUGAGGAUCACCCAUGUAGAAGGUGCAGUGG | – | – | 22.4 nM | 27.1 nM |
| GAAUAAUUGAUCCUUUUUUAUUACAUGAGGAUCACCCAUGUGCAGGAUAUCGAUUGUUGUAGUUUCGAGAAGGGCAAGAACUGU | – | – | 187 nM | 280 nM |
| CCAGCGUGUGUGAGGAUAUGCUGGUCCUUGGAUCAGCAGAAGGCACAUGAGGAUCACCCAUGUGAGAGCGUUGG | – | – | 19.6 nM | 86.1 nM |
| GUAAGCGACCAGAAGGGUGACAUGAGGAUCACCCAUGUAGAUGUGUUCCCGCUUGGGAACCGUCCACAGGAUAUGGUUGGCUAU | 35.3 nM | 18 nM | – | – |
| ACCCGACAUGAGGAUCACCCAUGUAAACAAUCAUGAGGAUAUCCGGAGCAAGUGCUCCAGGGAGAAGGCAUAAAAG | 76.3 nM | 42.2 nM | – | – |
| AAAGUGUGAGGAUAUCCUGGGCUGGGCCGGGAGGUUCGGUUGGAGAAGGCACAUGAGGAUCACCCAUGUAACGG | – | – | 62.7 nM | 53.4 nM |
| AUCAGCUCGUCAGGAUAUACAACACUGCUUCGGCAGUAUGAUAAGAUAACAUGAGGAUCACCCAUGUAGAAGGGACGAGCUGAU | – | – | 6.99 nM | 9.17 nM |
| UGUAACCUAGGAUAUACAUGAGGAUCACCCAUGUAAUGUAGUAUAGUGUGUGUGAGGUGUAGAAGGAGGGAUGU | – | – | 79.5 nM | 125 nM |
| AGGUCGGGAUAAGGGCAUUCGACUCAGGAUAUGGGAGGUUUACAUGAGGAUCACCCAUGUUUCACCCAGAAGGGAGUUCAAACU | 7.59 nM | 5.84 nM | – | – |
| GUUUAGUGAGGAUAUGUGGCUUCGAUCGUGCGCGUUCGGCUACAGAAGGCACAUGAGGAUCACCCAUGUUCCUC | – | – | 445 nM | 704 nM |
| UUGUUUCGUCAUUAACAUGAGGAUCACCCAUGUAUCGUCUCAAAGGAUAUAUAUGCUUGUUUGCUAUAGAAGGUUGAUUGUUGU | 71.2 nM | 67.2 nM | – | – |
| AAAAAGACAGGAUAUACAUGAGGAUCACCCAUGUGAAAAAAAAAAAAAAAAAAAAAGUGUAGAAGGGUCAAAAA | – | – | 48.9 nM | 35.4 nM |
| GCUGACGAUGUAGGAUAUCUCGACGAUAAGUCGAGAGAAGGACAUGAGGAUCACCCAUGUACUCUAACGUCAGCGAGGAAACUC | – | – | 17.2 nM | 18.5 nM |
| GUGCGAGCCACAGGAUAUCUACAGAUUUAUUGUAGAGAAGGGUGACCUCGUGCACCACAUGAGGAUCACCCAUGUAACUAGGCG | 30 nM | 48.2 nM | – | – |
| AACGGAAUGUAGAAGGGUGACAUGAGGAUCACCCAUGUUCACAUGCGUAUUAAAGUAUGUGAUCCACAGGAUAUACUGUCCGUG | 957 nM | 92.8 nM | – | – |
| GUAGAGUAAGGAUAUGAUGAAUAGGAUAGAAUGGUUAGAAAUCAGAAGGUACAUGAGGAUCACCCAUGUAAUGU | – | – | 22.7 nM | 20.8 nM |
| CAGUACUGAGGAUAUACAUGAGGAUCACCCAUGUGCUCGAAGUAGGAUACUACUAUUAGUAGAAGGCAGUACUG | – | – | 16.1 nM | 76.8 nM |

Reference: the EternaBench riboswitch data
